From ChEMBL document CHEMBL4480400, “Development of an N-Acyl Amino Acid That Selectively Inhibits the Glycine Transporter 2 To Produce Analgesia in a Rat Model of Chronic Pain” (J Med Chem, 2019)
pIC50: −log10 of the molar value.

Assays:
[1] = target: T1, Sodium- and chloride-dependent glycine transporter 1 (Homo sapiens, UniProt P48067); assay: Inhibition of recombinant human GlyT1b expressed in Xenopus laevis oocytes assessed as reduction in channel current by two-electrode voltage clamp electrophysiology; format: cell-based
T1 sequence (P48067 whole entry): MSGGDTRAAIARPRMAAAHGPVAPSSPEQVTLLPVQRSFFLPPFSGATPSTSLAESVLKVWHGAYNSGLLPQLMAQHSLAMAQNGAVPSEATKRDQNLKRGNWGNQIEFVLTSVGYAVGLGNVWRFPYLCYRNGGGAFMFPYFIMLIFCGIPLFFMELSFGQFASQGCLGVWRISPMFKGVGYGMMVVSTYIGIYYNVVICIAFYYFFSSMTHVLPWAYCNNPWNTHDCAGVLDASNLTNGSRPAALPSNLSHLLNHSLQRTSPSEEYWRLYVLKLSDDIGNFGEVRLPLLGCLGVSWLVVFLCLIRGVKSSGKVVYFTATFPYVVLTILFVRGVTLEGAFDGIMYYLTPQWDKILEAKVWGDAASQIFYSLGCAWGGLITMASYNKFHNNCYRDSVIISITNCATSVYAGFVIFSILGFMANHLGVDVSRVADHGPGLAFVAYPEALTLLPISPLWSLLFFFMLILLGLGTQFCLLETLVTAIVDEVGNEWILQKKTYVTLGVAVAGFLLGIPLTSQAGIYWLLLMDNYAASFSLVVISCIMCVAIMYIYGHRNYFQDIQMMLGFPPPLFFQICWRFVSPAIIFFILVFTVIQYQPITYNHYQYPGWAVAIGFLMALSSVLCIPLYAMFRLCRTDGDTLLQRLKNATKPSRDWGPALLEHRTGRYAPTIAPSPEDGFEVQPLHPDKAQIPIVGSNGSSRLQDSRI

[2] = target: T2, Sodium- and chloride-dependent glycine transporter 2 (Homo sapiens, UniProt Q9Y345); assay: Reversible non-competitive inhibition of human GlyT2a expressed in Xenopus laevis oocytes by two-electrode voltage clamp electrophysiology; format: cell-based
T2 sequence (Q9Y345 whole entry): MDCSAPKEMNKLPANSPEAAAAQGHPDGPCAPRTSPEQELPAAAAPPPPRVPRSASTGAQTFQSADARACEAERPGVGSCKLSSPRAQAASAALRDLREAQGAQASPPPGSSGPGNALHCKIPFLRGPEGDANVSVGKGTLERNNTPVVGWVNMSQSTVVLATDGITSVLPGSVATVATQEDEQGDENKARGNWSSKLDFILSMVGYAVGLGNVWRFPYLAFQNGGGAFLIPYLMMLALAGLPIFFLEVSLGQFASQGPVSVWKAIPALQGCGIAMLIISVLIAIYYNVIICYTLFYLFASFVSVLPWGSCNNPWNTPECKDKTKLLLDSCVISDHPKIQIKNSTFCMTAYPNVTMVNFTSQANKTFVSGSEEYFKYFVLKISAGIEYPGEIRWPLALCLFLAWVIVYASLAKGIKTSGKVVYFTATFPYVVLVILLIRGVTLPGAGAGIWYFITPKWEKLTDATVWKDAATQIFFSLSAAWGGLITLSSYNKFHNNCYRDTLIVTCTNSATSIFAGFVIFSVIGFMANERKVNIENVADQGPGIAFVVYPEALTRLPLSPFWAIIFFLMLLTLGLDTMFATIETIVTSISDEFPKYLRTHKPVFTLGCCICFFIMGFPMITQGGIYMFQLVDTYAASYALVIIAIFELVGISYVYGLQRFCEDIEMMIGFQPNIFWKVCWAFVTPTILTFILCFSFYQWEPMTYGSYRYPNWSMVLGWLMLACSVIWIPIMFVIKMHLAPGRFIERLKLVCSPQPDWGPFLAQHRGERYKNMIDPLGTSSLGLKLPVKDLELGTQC
Method in brief: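 Xenopus laevis stage V-VI oocytes injected with 4.6 ng GlyT2 cRNA, kept 2-5 days at 16-18 °C in ND96 (pH 7.55). Two-electrode voltage clamp at -60 mV. Glycine concentration responses recorded without inhibitor, then after 2 min pre-application of inhibitor (10 nM, 30 nM or 1 μM) in ND96. Currents normalised per cell to Imax at 300 μM glycine without inhibitor; EC50 and Imax compared by ANOVA.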

[3] = target: T3, Sodium- and chloride-dependent glycine transporter 2 (Homo sapiens) (UniProt Q9Y345); assay: Inhibition of recombinant human GlyT2a expressed in Xenopus laevis oocytes assessed as reduction in channel current by two-electrode voltage clamp electrophysiology relative to control; format: cell-based
T3 sequence (whole entry): T2 sequence (Q9Y345 whole entry)

[4] = Drug degradation in human plasma at 1000 ng/ml measured over 240 mins by LC-MS/MS analysis; format: ADME, cell-free; settings: read-out: Drug degradation
Method in brief: (§1)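 Pooled human plasma (3 donors) or pooled male Sprague-Dawley rat plasma, thawed at 37°C. Spiked to a nominal 1000 ng/mL final (0.2% DMSO, 0.4% acetonitrile final) and incubated at 37°C. Aliquots were snap-frozen at time points over 4 h (n=3 per time point). Quantified by LC-MS against a same-species blank-plasma calibration with a leucine enkephalin internal standard.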

[5] = Degradation half life in rat plasma at 1000 ng/ml by LC-MS/MS analysis; format: ADME, cell-free; method in brief: as §1
[6] = target: T2, Sodium- and chloride-dependent glycine transporter 2; assay: Inhibition of recombinant human GlyT2a expressed in Xenopus laevis oocytes assessed as reduction in channel current by two-electrode voltage clamp electrophysiology; format: cell-based
[7] = Degradation half life in human plasma at 1000 ng/ml by LC-MS/MS analysis; format: ADME, cell-free; method in brief: as §1

Structure (SMILES)	pIC50 [1]	pIC50 [2]	Imax [3] [%]	metabolised at 4 h, 1000 ng/ml [4] [%]	t1/2 [5] [min]	pIC50 [6]	t1/2 [7] [min]
CCCCCCCC/C=C\CCCCCCCC(=O)NCC(=O)O [OLEOYL GLYCINE]	< 4.52	6.30	66.8	< 15	27	6.30	> 1022
CCCCCCCC/C=C\CCCCCCCC(=O)N[C@@H](CN)C(=O)O	< 5.52	–	58.2	–	–	6.74	–
CCCCCCCC/C=C\CCCCCCCC(=O)N[C@@H](CCCCN)C(=O)OC	< 5.52	–	78.8	–	–	7.04	–
CCCCCCCC/C=C\CCCCCCCC(=O)N[C@@H](Cc1ccccc1)C(=O)O	< 5.00	–	54.7	–	–	6.67	–
CCCCCCCC/C=C\CCCCCCCC(=O)N[C@@H](CC(C)C)C(=O)O	< 5.00	–	72.2	–	–	6.84	–
CCCCCCCC/C=C\CCCCCCCC(=O)N[C@@H](CC(N)=O)C(=O)O	< 5.00	–	92.7	–	–	6.21	–
CCCCCCCC/C=C\CCCCCCCC(=O)N[C@@H](CCCC)C(=O)O	< 5.00	–	64.5	–	–	6.59	–
CCCCCCCC/C=C\CCCCCCCC(=O)N[C@@H](CCCN)C(=O)O	< 5.52	–	86	–	–	7.50	–
CCCCCCCC/C=C\CCCCCCCC(=O)N[C@@H](C(=O)O)C(C)C	< 4.52	–	56.7	–	–	6.00	–
CCCCCCCC/C=C\CCCCCCCC(=O)N[C@@H](C)C(=O)O	< 4.52	–	89.8	–	–	5.91	–
CCCCC/C=C\C/C=C\C/C=C\C/C=C\CCCC(=O)N[C@@H](C)C(=O)O	–	5.05	–	–	–	–	–
CCCCCCCC/C=C\CCCCCCCC(=O)N[C@@H](Cc1cnc[nH]1)C(=O)O	< 5.52	–	78.4	–	–	6.89	–
CCCCCCCC/C=C\CCCCCCCC(=O)N[C@H](CCSC)C(=O)O	< 5.52	–	68.6	–	–	6.59	–
CCCCCCCCCCCCCCCC(=O)O[C@H](CC(=O)[O-])C[N+](C)(C)C	–	6.22	–	–	–	–	–
CCCCCCCC/C=C\CCCCCCCC(=O)N[C@H](CC(C)C)C(=O)O	< 4.52	–	35.6	–	–	< 4.52	–
CCCCCCCC/C=C\CCCCCCCC(=O)N[C@H](C)C(=O)O	< 4.52	–	81.7	–	–	5.63	–
CCCCCCCC/C=C\CCCCCCCC(=O)N[C@@H](CCC(=O)O)C(=O)O	< 5.00	–	100	–	–	5.36	–
CCCCCCCC/C=C\CCCCCCCC(=O)O[C@H](CC(=O)[O-])C[N+](C)(C)C	–	6.47	–	–	–	–	–
CCCCC/C=C\C/C=C\C/C=C\C/C=C\CCCC(=O)NCCCC(=O)O [ARACHIDONOYL GABA]	–	4.92	–	–	–	–	–

Structure (SMILES)	pIC50 [1]	pIC50 [2]	Imax [3] [%]	metabolised at 4 h, 1000 ng/ml [4] [%]	t1/2 [5] [min]	pIC50 [6]	t1/2 [7] [min]
CCCCCCCC/C=C\CCCCCCCC(=O)NCCCCCN	< 5.52	–	86.7	–	–	6.25	–
CCCCCCCC/C=C\CCCCCCCC(=O)N[C@@H](CCN)C(=O)O	< 5.52	–	82.7	–	–	6.82	–
CCCCCCCC/C=C\CCCCCCCC(=O)N[C@H](C(=O)O)C(C)C	< 4.52	–	90.1	–	–	5.93	–
CCCCCCCC/C=C\CCCCCCCC(=O)N[C@H](Cc1ccccc1)C(=O)O	< 5.00	–	42.3	–	–	< 5.00	–
CCCCCCCC/C=C\CCCCCCCC(=O)N[C@H](Cc1cnc[nH]1)C(=O)O	< 5.52	–	82.1	–	–	6.50	–
CCCCCCCC/C=C\CCCCCCCC(=O)N[C@@H](CCc1ccccc1)C(=O)O	< 5.00	–	75.1	–	–	6.82	–
CCCCCCCC/C=C\CCCCCCCC(=O)N[C@H](CO)C(=O)O	< 5.52	–	73.6	–	–	7.19	–
CCCCCCCC/C=C\CCCCCCCC(=O)N[C@@H](CCSC)C(=O)O	< 5.52	–	91.2	–	–	7.53	–
CCCCCCCC/C=C\CCCCCCCC(=O)N[C@H](CCCNC(=N)N)C(=O)O	< 5.52	–	70.9	–	–	7.16	–
CCCCCCCC/C=C\CCCCCCCC(=O)N[C@@H](CCCNC(=N)N)C(=O)O	< 5.52	–	87.2	–	–	7.32	–
CCCCCCCC/C=C\CCCCCCCC(=O)N[C@H](CCC(=O)O)C(=O)O	< 5.00	–	91.6	–	–	5.43	–
CCCCCCCC/C=C\CCCCCCCC(=O)N[C@@H](CC(=O)O)C(=O)O	< 5.00	–	76.7	–	–	6.06	–
CCCCC/C=C\C/C=C\C/C=C\C/C=C\CCCC(=O)NCC(=O)O [ARACHIDONOYL GLYCINE]	–	5.05	–	–	–	–	–
CCCCCCCC/C=C\CCCCCCCC(=O)N[C@H](CCc1ccccc1)C(=O)O	< 5.00	–	10.2	–	–	< 5.00	–
CCCCCCCC/C=C\CCCCCCCC(=O)N[C@@H](CO)C(=O)O	< 5.52	–	73.1	–	–	6.30	–
CCCCCCCC/C=C\CCCCCCCC(=O)N[C@H](Cc1c[nH]c2ccccc12)C(=O)O	< 5.00	–	14.2	–	–	< 5.00	–
CCCCCCCC/C=C\CCCCCCCC(=O)N[C@@H](Cc1c[nH]c2ccccc12)C(=O)O	< 5.00	–	86.2	–	–	7.26	–
CCCCCCCC/C=C\CCCCCCCC(=O)N[C@H](CC(=O)O)C(=O)O	< 5.00	–	92.5	–	–	5.74	–
